Data set [1] relates to Plasma. In words: Drug metabolism in Sprague-Dawley rat plasma treated with (S)-Sulindac at 2 mg, ip after 0.5 to 4 hrs by HPLC analysis. Conditions: in vivo.
For data set [2], the system named is Liver. In words: Drug metabolism in Sprague-Dawley rat liver treated with (R)-Sulindac at 2 mg, ip after 0.5 to 4 hrs by HPLC analysis. Conditions: in vivo.
Data set [3] concerns Brain. In words: Drug metabolism in Sprague-Dawley rat brain treated with (R)-Sulindac at 2 mg, ip after 0.5 to 4 hrs by HPLC analysis. Conditions: in vivo.
The subject of data set [4] is Liver. Briefly: Drug metabolism in Sprague-Dawley rat liver treated with (S)-Sulindac at 2 mg, ip after 0.5 to 4 hrs by HPLC analysis. The settings on record: in vivo.
Data set [5] deals with Plasma. In words: Drug metabolism in Sprague-Dawley rat plasma treated with (R)-Sulindac at 2 mg, ip after 0.5 to 4 hrs by HPLC analysis. Conditions: in vivo.
For data set [6], the system named is Brain. Briefly: Drug metabolism in Sprague-Dawley rat brain treated with (S)-Sulindac at 2 mg, ip after 0.5 to 4 hrs by HPLC analysis. The settings on record: in vivo.
The test system of data set [7] is Zone of skin. Briefly: Drug metabolism in Sprague-Dawley rat skin treated with (R)-Sulindac at 2 mg, ip after 0.5 to 4 hrs by HPLC analysis. The settings on record: in vivo.
For data set [8], the system named is Zone of skin. In words: Drug metabolism in Sprague-Dawley rat skin treated with (S)-Sulindac at 2 mg, ip after 0.5 to 4 hrs by HPLC analysis. The settings on record: in vivo.
For data set [9], the system named is Liver microsome. In words: Drug metabolism in rat liver microsomes at 200 µM after 60 mins by HPLC analysis in presence of NADPH. Conditions: 1 h.
Data set [10] can be described thus: Retention time in rat plasma measured after 4 hrs ip injection of sulindac. Conditions: in vivo. It counts as physicochemical, organism-based.
Data set [11] deals with Cytochrome P450 2C9 (Homo sapiens, UniProt P11712). Briefly: Drug metabolism assessed as human recombinant CYP2C9-mediated sulindac sulfone formation measured per pmol of protein at 200 uM after 90 mins by HPLC analysis. It counts as ADME. The settings on record: recombinant enzyme, 1.5 h. An outline of the steps:
(§1)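 Recombinant rat or human P450 Supersomes (some with cytochrome b5, variable reductase) incubated with (R)-sulindac at 500 μM or (S)-sulindac at 200 μM plus NADPH-regenerating system in 100 mM potassium phosphate pH 7.4 at 37°C, linear up to 90 min; acetonitrile stop; sulfone by C18 HPLC at 330 nm; ≥3 runs; pmol/pmol enzyme/h, mean ± S.E.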

Data set [12] has as its target Cytochrome P450 1A2 (Homo sapiens, UniProt P05177). Briefly: Drug metabolism assessed as human recombinant CYP1A2-mediated sulindac sulfone formation measured per pmol of protein at 200 uM after 90 mins by HPLC analysis. It counts as ADME. Conditions: recombinant enzyme, 1.5 h. The gist of the method:
as §1

The target in data set [13] is Cytochrome P450 2C19 (Homo sapiens, UniProt P33261). In words: Drug metabolism assessed as human recombinant CYP2C19-mediated sulindac sulfone formation measured per pmol of protein at 200 uM after 90 mins by HPLC analysis. Conditions: recombinant enzyme, 1.5 h. It counts as ADME. The gist of the method: as §1
Sequence of Cytochrome P450 2C19 (P33261 whole entry): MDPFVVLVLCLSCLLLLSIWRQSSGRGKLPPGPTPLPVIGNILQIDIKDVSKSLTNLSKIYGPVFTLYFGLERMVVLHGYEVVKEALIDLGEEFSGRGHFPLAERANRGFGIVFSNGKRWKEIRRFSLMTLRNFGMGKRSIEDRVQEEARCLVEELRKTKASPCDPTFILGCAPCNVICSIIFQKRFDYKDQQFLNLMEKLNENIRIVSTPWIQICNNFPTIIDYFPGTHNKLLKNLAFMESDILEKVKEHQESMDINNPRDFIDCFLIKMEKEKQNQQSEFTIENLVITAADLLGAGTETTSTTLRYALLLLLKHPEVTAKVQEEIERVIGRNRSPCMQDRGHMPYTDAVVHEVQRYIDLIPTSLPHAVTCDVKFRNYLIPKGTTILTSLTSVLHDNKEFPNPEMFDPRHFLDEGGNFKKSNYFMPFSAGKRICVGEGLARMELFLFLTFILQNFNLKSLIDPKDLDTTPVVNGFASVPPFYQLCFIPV
In data set [14] the target is Mitochondrial peptide methionine sulfoxide reductase (Rattus norvegicus, UniProt Q923M1). In words: Drug metabolism in rat liver S100 fraction assessed as MSRA-mediated reduced product formation measured per mg of protein at 200 uM by HPLC analysis. It counts as ADME, tissue-based.
Sequence of Mitochondrial peptide methionine sulfoxide reductase (Q923M1 whole entry): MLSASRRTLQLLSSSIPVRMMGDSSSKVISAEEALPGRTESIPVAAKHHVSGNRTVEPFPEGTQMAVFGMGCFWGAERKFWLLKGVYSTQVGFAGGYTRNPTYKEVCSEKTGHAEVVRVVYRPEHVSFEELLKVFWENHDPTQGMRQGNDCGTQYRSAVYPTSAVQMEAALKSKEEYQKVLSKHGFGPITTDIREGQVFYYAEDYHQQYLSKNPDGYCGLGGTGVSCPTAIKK
Data set [15] deals with Cytochrome P450 2B1 (Rattus norvegicus, UniProt P00176). Briefly: Drug metabolism assessed as rat recombinant CYP2B1-mediated sulindac sulfone formation measured per pmol of protein at 200 uM after 90 mins by HPLC analysis. It counts as ADME. Conditions: recombinant enzyme, 1.5 h. The gist of the method:
as §1

Data set [16] addresses Cytochrome P450 1A2 (Rattus norvegicus, UniProt P04799). Briefly: Drug metabolism assessed as rat recombinant CYP1A2-mediated sulindac sulfone formation measured per pmol of protein at 200 uM after 90 mins by HPLC analysis. It counts as ADME. Conditions: recombinant enzyme, 1.5 h. An outline of the steps:
as §1

The subject of data set [17] is MRC5. In words: Cytoprotective activity in TBHP-induced human MRC5 cells at 500 uM incubated for 48 hrs prior to TBHP-challenge measured after 2 hrs. The class given is functional, cell-based. The gist of the method: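 Normal lung cells preincubated 48 h with 500 μM (R)- or (S)-sulindac or no drug, then challenged with TBHP; viability expressed as percent of cells not exposed to TBHP; mean and S.E. of five repeats; p < 0.05 versus no-drug controls.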

Data set [18] concerns the target Cytochrome P450 3A4 (Homo sapiens, UniProt P08684). Briefly: Drug metabolism assessed as human recombinant CYP3A4-mediated sulindac sulfone formation measured per pmol of protein at 200 uM after 90 mins by HPLC analysis. The class given is ADME. Conditions: recombinant enzyme, 1.5 h. An outline of the steps: as §1
Data set [19] deals with A549. Briefly: Potentiation of TBHP-induced cytotoxicity in human A549 cells at 500 uM incubated for 48 hrs prior to TBHP-challenge measured after 2 hrs. It counts as functional, cell-based.
Data set [20] concerns the target Cytochrome P450 2C8 (Homo sapiens, UniProt P10632). Briefly: Drug metabolism assessed as human recombinant CYP2C8-mediated sulindac sulfone formation measured per pmol of protein at 200 uM after 90 mins by HPLC analysis. The class given is ADME. The settings on record: recombinant enzyme, 1.5 h. An outline of the steps: as §1
In data set [21] the target is Cytochrome P450 1B1 (Homo sapiens, UniProt Q16678). Briefly: Drug metabolism assessed as human recombinant CYP1B1-mediated sulindac sulfone formation measured per pmol of protein at 200 uM after 90 mins by HPLC analysis. The class given is ADME. Conditions: recombinant enzyme, 1.5 h. The gist of the method:
as §1

The target in data set [22] is Cytochrome P450 1A1 (Rattus norvegicus, UniProt P00185). Briefly: Drug metabolism assessed as rat recombinant CYP1A1-mediated sulindac sulfone formation measured per pmol of protein at 200 uM after 90 mins by HPLC analysis. The settings on record: recombinant enzyme, 1.5 h. It counts as ADME. The gist of the method: as §1
Sequence of Cytochrome P450 1A1 (P00185 whole entry): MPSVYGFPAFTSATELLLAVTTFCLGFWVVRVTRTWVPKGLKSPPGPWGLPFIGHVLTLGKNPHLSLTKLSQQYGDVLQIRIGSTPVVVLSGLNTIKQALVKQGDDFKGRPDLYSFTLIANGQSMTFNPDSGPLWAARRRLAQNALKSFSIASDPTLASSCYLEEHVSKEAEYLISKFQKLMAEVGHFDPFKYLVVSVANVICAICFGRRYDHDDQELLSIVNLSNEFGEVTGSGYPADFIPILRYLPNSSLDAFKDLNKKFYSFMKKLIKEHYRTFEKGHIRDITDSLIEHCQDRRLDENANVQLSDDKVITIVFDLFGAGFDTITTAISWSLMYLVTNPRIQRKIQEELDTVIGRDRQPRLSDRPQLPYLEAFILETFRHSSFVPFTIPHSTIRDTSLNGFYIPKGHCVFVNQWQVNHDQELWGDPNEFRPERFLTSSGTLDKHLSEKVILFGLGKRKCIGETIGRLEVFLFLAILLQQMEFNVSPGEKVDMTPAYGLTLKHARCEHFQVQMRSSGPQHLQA
In data set [23] the target is Cytochrome P450 2D6 (Homo sapiens, UniProt P10635). Briefly: Drug metabolism assessed as human recombinant CYP2D6-mediated sulindac sulfone formation measured per pmol of protein at 200 uM after 90 mins by HPLC analysis. The class given is ADME. Conditions: recombinant enzyme, 1.5 h. The gist of the method: as §1
Data set [24] has as its target Cytochrome P450 3A2 (Rattus norvegicus, UniProt P05183). In words: Drug metabolism assessed as rat recombinant CYP3A2-mediated sulindac sulfone formation measured per pmol of protein at 200 uM after 90 mins by HPLC analysis. It counts as ADME. Conditions: recombinant enzyme, 1.5 h. The gist of the method:
as §1

The source made the active and inactive calls. The rule behind the calls is not given here.

Sequence of Cytochrome P450 3A4 (P08684 whole entry): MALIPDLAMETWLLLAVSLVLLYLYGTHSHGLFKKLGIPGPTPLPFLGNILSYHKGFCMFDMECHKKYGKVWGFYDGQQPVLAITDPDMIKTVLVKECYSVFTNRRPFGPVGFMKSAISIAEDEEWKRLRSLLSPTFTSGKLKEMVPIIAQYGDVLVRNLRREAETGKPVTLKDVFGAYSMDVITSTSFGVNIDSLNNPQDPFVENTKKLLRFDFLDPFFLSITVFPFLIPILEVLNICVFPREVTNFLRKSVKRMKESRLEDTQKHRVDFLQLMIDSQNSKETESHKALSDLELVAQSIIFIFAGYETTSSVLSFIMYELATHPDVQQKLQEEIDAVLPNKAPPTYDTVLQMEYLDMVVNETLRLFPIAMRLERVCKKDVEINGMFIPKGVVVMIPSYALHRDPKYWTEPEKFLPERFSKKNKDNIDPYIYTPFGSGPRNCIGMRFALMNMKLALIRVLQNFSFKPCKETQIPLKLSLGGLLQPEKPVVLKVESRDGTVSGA
Sequence of Cytochrome P450 2C9 (P11712 whole entry): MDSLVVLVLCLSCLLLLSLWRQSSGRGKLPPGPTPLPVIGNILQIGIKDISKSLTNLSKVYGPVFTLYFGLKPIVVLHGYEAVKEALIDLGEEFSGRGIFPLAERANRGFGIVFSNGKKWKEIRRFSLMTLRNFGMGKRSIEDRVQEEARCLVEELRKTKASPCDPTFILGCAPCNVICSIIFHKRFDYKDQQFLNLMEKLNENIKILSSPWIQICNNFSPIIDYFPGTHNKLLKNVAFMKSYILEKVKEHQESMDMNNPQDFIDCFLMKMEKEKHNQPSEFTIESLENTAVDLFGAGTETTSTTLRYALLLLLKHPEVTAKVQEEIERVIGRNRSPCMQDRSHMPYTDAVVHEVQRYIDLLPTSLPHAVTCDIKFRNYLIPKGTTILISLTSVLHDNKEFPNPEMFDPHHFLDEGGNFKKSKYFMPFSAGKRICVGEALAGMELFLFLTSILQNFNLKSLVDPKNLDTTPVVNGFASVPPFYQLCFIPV
Sequence of Cytochrome P450 1A2 (Homo sapiens, UniProt P05177) (P05177 whole entry): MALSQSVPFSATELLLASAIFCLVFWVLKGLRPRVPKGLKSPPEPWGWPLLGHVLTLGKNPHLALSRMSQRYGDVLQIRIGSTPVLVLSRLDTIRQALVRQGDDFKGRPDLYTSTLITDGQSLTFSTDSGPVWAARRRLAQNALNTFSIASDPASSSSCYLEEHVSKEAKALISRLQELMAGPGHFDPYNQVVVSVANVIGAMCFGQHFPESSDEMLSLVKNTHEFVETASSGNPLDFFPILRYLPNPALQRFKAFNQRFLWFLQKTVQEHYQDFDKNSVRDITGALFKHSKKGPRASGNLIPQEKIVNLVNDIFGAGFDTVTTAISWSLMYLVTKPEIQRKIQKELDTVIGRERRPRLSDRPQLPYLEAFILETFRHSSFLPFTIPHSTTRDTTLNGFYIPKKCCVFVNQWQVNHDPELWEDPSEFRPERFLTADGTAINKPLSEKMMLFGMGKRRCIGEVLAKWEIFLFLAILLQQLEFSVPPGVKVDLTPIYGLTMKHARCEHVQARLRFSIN
Sequence of Cytochrome P450 1B1 (Q16678 whole entry): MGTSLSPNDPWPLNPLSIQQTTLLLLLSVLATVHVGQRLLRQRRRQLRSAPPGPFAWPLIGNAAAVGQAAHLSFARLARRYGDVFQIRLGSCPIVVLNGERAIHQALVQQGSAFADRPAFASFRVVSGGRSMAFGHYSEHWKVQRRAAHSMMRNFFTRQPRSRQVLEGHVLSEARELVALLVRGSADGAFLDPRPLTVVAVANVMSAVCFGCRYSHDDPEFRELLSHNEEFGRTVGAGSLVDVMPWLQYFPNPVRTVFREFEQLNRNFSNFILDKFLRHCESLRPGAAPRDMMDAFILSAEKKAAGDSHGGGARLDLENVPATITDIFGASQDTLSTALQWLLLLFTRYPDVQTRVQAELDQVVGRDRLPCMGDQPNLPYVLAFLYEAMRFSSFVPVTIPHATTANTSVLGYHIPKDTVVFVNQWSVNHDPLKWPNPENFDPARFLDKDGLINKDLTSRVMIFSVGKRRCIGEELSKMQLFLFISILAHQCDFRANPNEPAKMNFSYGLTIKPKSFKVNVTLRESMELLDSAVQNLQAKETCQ
Sequence of Cytochrome P450 1A2 (Rattus norvegicus, UniProt P04799) (P04799 whole entry): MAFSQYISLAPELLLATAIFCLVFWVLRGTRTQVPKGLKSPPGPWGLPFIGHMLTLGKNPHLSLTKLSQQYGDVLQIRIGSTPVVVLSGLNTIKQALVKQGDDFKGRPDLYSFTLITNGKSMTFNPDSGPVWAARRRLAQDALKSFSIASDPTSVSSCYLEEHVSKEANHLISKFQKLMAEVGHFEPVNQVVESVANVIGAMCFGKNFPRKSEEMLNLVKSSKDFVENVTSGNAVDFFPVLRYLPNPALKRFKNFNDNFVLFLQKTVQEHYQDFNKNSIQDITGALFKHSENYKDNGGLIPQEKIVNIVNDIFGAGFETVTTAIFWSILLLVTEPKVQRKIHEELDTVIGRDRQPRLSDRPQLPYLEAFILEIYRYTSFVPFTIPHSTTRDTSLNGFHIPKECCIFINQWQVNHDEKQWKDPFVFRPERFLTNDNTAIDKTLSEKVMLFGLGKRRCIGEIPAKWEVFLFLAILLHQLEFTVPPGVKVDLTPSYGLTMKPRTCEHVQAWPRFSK
Sequence of Cytochrome P450 3A2 (P05183 whole entry): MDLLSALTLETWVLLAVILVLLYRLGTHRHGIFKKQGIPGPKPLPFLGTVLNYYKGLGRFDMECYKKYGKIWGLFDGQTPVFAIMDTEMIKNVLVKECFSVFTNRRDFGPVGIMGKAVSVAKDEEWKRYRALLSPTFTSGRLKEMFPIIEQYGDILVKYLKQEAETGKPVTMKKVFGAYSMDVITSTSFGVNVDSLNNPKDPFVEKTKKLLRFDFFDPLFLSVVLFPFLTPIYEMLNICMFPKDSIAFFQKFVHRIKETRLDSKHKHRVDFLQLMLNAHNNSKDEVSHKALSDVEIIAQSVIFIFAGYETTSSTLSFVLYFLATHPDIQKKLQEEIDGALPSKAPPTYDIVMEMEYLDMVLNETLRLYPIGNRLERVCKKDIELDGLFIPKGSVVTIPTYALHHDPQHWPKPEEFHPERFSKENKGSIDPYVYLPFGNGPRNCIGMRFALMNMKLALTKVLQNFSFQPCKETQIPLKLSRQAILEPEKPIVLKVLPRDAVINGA
Sequence of Cytochrome P450 2B1 (P00176 whole entry): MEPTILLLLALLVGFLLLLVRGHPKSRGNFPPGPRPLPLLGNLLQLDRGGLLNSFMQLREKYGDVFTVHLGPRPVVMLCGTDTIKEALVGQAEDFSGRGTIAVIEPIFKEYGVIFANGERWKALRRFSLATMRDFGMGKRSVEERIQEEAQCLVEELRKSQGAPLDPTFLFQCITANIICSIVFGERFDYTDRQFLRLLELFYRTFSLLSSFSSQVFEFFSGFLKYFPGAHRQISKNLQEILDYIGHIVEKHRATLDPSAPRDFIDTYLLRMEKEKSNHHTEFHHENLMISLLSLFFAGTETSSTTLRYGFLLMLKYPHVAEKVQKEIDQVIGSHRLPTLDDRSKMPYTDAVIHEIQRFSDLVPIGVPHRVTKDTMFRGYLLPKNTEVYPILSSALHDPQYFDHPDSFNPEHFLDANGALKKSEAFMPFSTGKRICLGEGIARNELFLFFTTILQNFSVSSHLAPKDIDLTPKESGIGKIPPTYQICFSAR

Consider `CC1=C(CC(=O)O)c2cc(F)ccc2/C1=C\c1ccc(S(C)(=O)=O)cc1` [EXISULIND], for which the Drug metabolism entry in data set [1], in [2], in data set [3], in data set [4], in data set [5] and in [6] was “metabolite_detected” in each case. The Drug metabolism entry in [7], in [8] and in [9] was “metabolite_detected” throughout. In data set [10], this molecule gave a Retention_time of 1.5 min.

With `CC1=C(CC(=O)O)c2cc(F)ccc2/C1=C\c1ccc([S@+](C)[O-])cc1`, the Drug metabolism entry in data set [11] was “metabolite_not_detected”; in [12], 34 pmol/h; in [13] it was “metabolite_not_detected”; in data set [14], “metabolite_detected”; in [15] it was “metabolite_not_detected”; in [16], 24 pmol/h. The Drug metabolism in data set [18] is 29 pmol/h; in data set [20], “metabolite_not_detected”; in data set [21], 0 pmol/h; in [22] it was 22 pmol/h; in [23] it was “metabolite_not_detected”; in data set [24] it was “metabolite_not_detected”. Besides, the outcome in data set [17] and in data set [19] was Active.

`CSc1ccc(/C=C2/C(C)=C(CC(=O)O)c3cc(F)ccc32)cc1` [SULINDAC SULFIDE]: the Drug metabolism entry in data set [1], in data set [2], in data set [3], in data set [4], in data set [5] and in [6] was “metabolite_detected” each time. In addition, the Drug metabolism entry in data set [7] and in [8] was “metabolite_detected” in each case. The molecule also had a Retention_time in data set [10] of 7.1 min.

Values taken from ChEMBL document CHEMBL3525907, “Studies on the metabolism and biological activity of the epimers of sulindac” (Drug Metab Dispos, 2011).
